For one series, the target named is mouse eIF4E(28–217) (Mus musculus, UniProt P63073). The note with it: 50 mM HEPES/KOH (pH 7.2), 100 mM KCl, 20°C; cited from earlier work.
Series [1] relates to human immature dendritic cells (hiDCs). Briefly: Luciferase expression from 5′-capped mRNAs in dendritic cells. The format is cell-based. The note with it: luciferase mRNA capped with the analog, electroporated into hiDCs. Put shortly:
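Luciferase mRNA made by T7 in vitro transcription with the cap dinucleotide added co-transcriptionally; plasmid DNA digested and RNA purified. Capped mRNA electroporated into human immature dendritic cells. Luciferase activity read at 2, 4, 8, 24, 48 and 72 h, in duplicate, and normalised to cell number. Time of maximal expression derived by spline interpolation of the time course.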

For series [2], the target named is T1, CeDcpS (Caenorhabditis elegans, UniProt G5EFS4).
T1 sequence (G5EFS4 1-311): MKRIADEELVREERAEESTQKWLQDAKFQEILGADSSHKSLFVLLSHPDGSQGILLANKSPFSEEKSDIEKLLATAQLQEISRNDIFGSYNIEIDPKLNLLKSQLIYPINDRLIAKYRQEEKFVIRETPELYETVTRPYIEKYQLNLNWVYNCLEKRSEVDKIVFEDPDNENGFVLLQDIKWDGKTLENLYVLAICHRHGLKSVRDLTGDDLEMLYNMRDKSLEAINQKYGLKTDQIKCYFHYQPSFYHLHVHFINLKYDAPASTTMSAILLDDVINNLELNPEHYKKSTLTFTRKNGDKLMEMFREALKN
As to conditions: pH 7.6, 20°C; cited from earlier work.

The target in series [3] is T2, hDcpS (Homo sapiens, UniProt Q96C86).
T2 sequence (Q96C86 1-337): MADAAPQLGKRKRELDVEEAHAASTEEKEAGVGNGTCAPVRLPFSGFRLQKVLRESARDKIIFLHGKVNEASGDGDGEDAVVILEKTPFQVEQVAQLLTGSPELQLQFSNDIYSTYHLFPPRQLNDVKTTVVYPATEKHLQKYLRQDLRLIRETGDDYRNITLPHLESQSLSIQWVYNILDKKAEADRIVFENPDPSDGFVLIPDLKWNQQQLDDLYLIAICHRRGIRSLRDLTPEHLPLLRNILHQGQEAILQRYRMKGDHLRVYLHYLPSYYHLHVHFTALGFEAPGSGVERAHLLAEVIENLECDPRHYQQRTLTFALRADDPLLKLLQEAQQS
The note with it: pH 7.6, 20°C; cited from earlier work.

Series [4] has as its target T2, hDcpS. Briefly: HPLC-based assay of DcpS-mediated hydrolysis, Assay 2. The format is biochemical. As to conditions: DcpS 200 nM, cap analog 15 μM, pH 7.6, 20 °C.
Another series can be described thus: Stacking measurements. As to conditions: 0.1 M phosphate buffer, pH 5.2, 20°C; from fluorescence intensity of 7-methylguanosine; mean ± SD. In kind it is physicochemical. Put shortly: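 Dinucleotide fluorescence intensity compared with m⁷GMP (7-methylguanosine fluorophore) in phosphate buffer, pH 5.2, at 20 °C. Stacked fraction calculated as (F_m7GMP − F_cap)/F_m7GMP, since stacking partially quenches 7-methylguanosine fluorescence. Values given as mean ± SD.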

Series [5] concerns the target T1, CeDcpS. Briefly: HPLC-based assay of DcpS-mediated hydrolysis, Assay 2. In kind it is biochemical. As to conditions: DcpS 200 nM, cap analog 15 μM, pH 7.6, 20 °C. The method in brief: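 Substrate at 15 µM sits 10 min at 20°C in 50 mM Tris HCl, 200 mM KCl, 0.5 mM EDTA, 1 mM DTT (final pH 7.6) before enzyme is added to 0.2 μM. Aliquots are heat-stopped at 97°C for 2.5 min at 10 and 90 min. Analysis is RP HPLC (methanol 0–30% in 0.1 M KH₂PO₄), reading A260 and fluorescence (ex 280/em 337 nm). Output is x = % substrate hydrolysed, with the substrate peak multiplied by 1.1. CeDcpS was E. coli-expressed and Ni-NTA-purified.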

mouse eIF4E(28–217), sequence (P63073 28-217): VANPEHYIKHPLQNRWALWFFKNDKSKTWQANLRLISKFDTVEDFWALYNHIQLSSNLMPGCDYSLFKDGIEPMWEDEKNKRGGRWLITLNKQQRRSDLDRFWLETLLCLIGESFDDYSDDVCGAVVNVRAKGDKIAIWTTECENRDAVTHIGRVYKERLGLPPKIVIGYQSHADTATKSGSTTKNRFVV

On to `CO[C@@H]1[C@H](O)[C@@H](COP(=O)(O)OP(=O)([O-])OP(=O)(O)OC[C@H]2O[C@@H](n3cnc4c(=O)[nH]c(N)nc43)[C@H](O)[C@@H]2O)O[C@H]1n1c[n+](C)c2c(O)nc(N)nc21` [m2^7,2′-OGpppG], for which, at mouse eIF4E(28–217), the “KAS (equilibrium association constant) for eIF4E” value (shortened to “KAS … for eIF4E”) was 10.8 ± 0.3 µM⁻¹.

As to `CO[C@H]1[C@@H](O)[C@H]([n+]2cn(C)c3c(=O)[nH]c(N)nc32)O[C@@H]1COP(=O)([O-])OP(=O)(O)OP(=O)(O)OC[C@H]1O[C@@H](n2cnc3c(=O)[nH]c(N)nc32)[C@H](O)[C@@H]1O` [m2^7,3′-OGpppG], the “Time of max. (time point of maximal protein expression, functional RNA stability)” value in series [1] came out at 11.45 ± 0.07 h.

On to `C[n+]1cn([C@@H]2O[C@H](COP(=O)(O)OP(=O)(O)O)[C@@H](O)[C@H]2O)c2nc(N)[nH]c(=O)c21` [m^7GDP, 7-methylguanosine diphosphate], for which the “KAS for CeDcpS” value at CeDcpS [2] is recorded as 97 ± 12^c μM^−1. For the same molecule, on hDcpS [3], the “KAS for hDcpS” value is recorded as 114 ± 8^b μM^−1.

As for `C[n+]1cn([C@@H]2O[C@H](COP(=O)(O)CP(=O)(O)OP(=O)(O)OC[C@H]3O[C@@H](n4cnc5c(=O)[nH]c(N)nc54)[C@H](O)[C@@H]3O)[C@@H](O)[C@H]2O)c2nc(N)[nH]c(=O)c21` [m^7GpCH2ppG], the “KAS for CeDcpS” value at CeDcpS [2] is on record as 8.6 ± 0.4^c μM^−1. Further, the “KAS for hDcpS” value at hDcpS [3] is on record as 234 ± 14^e μM^−1.

`C[n+]1cn([C@@H]2O[C@H](COP(=O)([O-])NP(=O)(O)OP(=O)(O)OC[C@H]3O[C@@H](n4cnc5c(=O)[nH]c(N)nc54)[C@H](O)[C@@H]3O)[C@@H](O)[C@H]2O)c2nc(N)[nH]c(=O)c21.N.N` [m^7GpNHppG]: the “KAS for CeDcpS” value on CeDcpS [2] is on record as 66 ± 9^c μM^−1. Also, the “KAS for hDcpS” value on hDcpS [3] was 218 ± 24^d μM^−1.

With `C[n+]1cn([C@@H]2O[C@H](COP(=O)(O)OP(O)(=S)OP(=O)(O)OC[C@H]3O[C@@H](n4cnc5c(=O)[nH]c(N)nc54)[C@H](O)[C@@H]3O)[C@@H](O)[C@H]2O)c2nc(N)[nH]c(=O)c21` (some centres unmarked) [m^7GppSpG D1], the “Percent of cleavage, x (%) hDcpS 10 min” value at hDcpS [4] (reaction time 10 min) is given as 100%. The “Percent of cleavage, x (%) hDcpS 90 min” value at hDcpS [4] (reaction time 90 min) is 100%. Also, in the series “Stacking measurements”, the “% of stacked conformation” value came out at 61.8 ± 0.7%. Also, the “KAS … for eIF4E” value at mouse eIF4E(28–217) is 45.0 ± 1.1 µM⁻¹. Also, on CeDcpS [5] (reaction time 10 min), the “Percent of cleavage, x (%) CeDcpS 10 min” value was found to be 100%. For the same molecule, the “Percent of cleavage, x (%) CeDcpS 90 min” value at CeDcpS [5] (reaction time 90 min) was 100%.

Regarding `C[n+]1cn(C2OC(COP(=O)(O)OP(O)(=S)OP(=O)(O)OCC3OC(n4cnc5c(=O)[nH]c(N)nc54)C(O)C3O)C(O)C2O)c2nc(N)[nH]c(=O)c21` (centres unmarked) [m^7GppSpG D2], the “% of stacked conformation” value in the series “Stacking measurements” was 60.8 ± 0.2%. In addition, at mouse eIF4E(28–217), the “KAS … for eIF4E” value is 23.0 ± 0.4 µM⁻¹.

Regarding `C[n+]1cn([C@@H]2O[C@H](COP(=O)(O)OP(=O)(O)OP(=O)(O)OC[C@H]3O[C@@H](n4c[n+](C)c5c(=O)[nH]c(N)nc54)[C@H](O)[C@@H]3O)[C@@H](O)[C@H]2O)c2nc(N)[nH]c(=O)c21` [m^7Gpppm^7G], the “KAS … for eIF4E” value at mouse eIF4E(28–217) was 5.0 ± 0.2 µM⁻¹.

The values are drawn from PMC4176373 (Nucleic Acids Research, 2014).
